Experiments:
[1] = Cytotoxicity against human CaEs17 cells after 72 hrs by MTT assay; type: functional, cell-based; conditions: CaEs17, 72 h
Method in brief: (§1)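 K562, CaEs-17, Bel-7402 and MGC-803 cells in log phase seeded at 5 × 10⁴ cells/mL, incubated with or without test compounds at 37 °C, 5% CO₂; after 72 h MTT (5 mg/mL stock) added for 4 h, formazan dissolved in DMSO, OD read at 490 nm. Negative reference 0.1% DMSO, Taxol positive control. IC50 as mean ± S.D. of three independent experiments.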

[2] = test system: MGC-803; assay: Cytotoxicity against human MGC803 cells after 72 hrs by MTT assay; type: functional, cell-based; conditions: MGC-803, 72 h; method in brief: as §1
[3] = test system: K562; assay: Cytotoxicity against human K562 cells after 72 hrs by MTT assay; type: functional, cell-based; conditions: K562, 72 h; method in brief: as §1
[4] = test system: Bel-7402; assay: Cytotoxicity against human Bel7402 cells after 72 hrs by MTT assay; type: functional, cell-based; conditions: Bel-7402, 72 h; method in brief: as §1
[5] = test system: Bel-7402; assay: Induction of apoptosis in human Bel7402 cells assessed as early and late apoptotic cells at 0.6 uM after 2 days by Annexin-V/FITC-propidium iodide staining-based flow cytometry (reference value: 4.8 %); type: functional
[6] = test system: Bel-7402; assay: Induction of apoptosis in human Bel7402 cells assessed as increase in caspase 9 expression after 48 hrs by Western blotting analysis; type: functional, cell-based
Method in brief: (§2)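 Bel-7402 cells treated with vehicle control or compound at 0.15, 0.3 or […] (so in the source). Lysates at […] protein per lane (so in the source) separated by 10% SDS-PAGE, transferred to nitrocellulose and immunoblotted, with β-actin measured as reference. Significance vs. vehicle control marked at P < 0.05 and P < 0.01.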

[7] = test system: Bel-7402; assay: Induction of apoptosis in human Bel7402 cells assessed as increase in caspase 3 expression after 48 hrs by Western blotting analysis; type: functional, cell-based; method in brief: as §2
[8] = test system: Bel-7402; assay: Cell cycle arrest in human Bel7402 cells assessed as accumulation at G2/M phase at 0.3 uM after 48 hrs by propidium iodide staining-based FACS analysis (reference value: 12.60 %); type: functional
Method in brief: (§3)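 Bel-7402 cells seeded at 5.0 × 10³ cells/well and incubated 24 h at 37 °C, then exposed to test compound or DMSO solvent control for 48 h. Cells fixed in 70% ethanol, RNase-treated, PI-stained; DNA content of nuclei measured by flow cytometry.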

[9] = test system: Bel-7402; assay: Induction of apoptosis in human Bel7402 cells assessed as viable cells at 0.15 uM after 2 days by Annexin-V/FITC-propidium iodide staining-based flow cytometry (reference value: 94.1 %); type: functional; conditions: Bel-7402, 48 h, read-out: Activity
[10] = test system: Bel-7402; assay: Cell cycle arrest in human Bel7402 cells assessed as accumulation at G1 phase at 0.3 uM after 48 hrs by propidium iodide staining-based FACS analysis (reference value: 48.23 %); type: functional; method in brief: as §3
[11] = test system: Bel-7402; assay: Induction of apoptosis in human Bel7402 cells at 0.3 uM after 48 hrs by propidium iodide staining-based FACS analysis (reference value: 1.67 %); type: functional; method in brief: as §3
[12] = test system: Bel-7402; assay: Induction of apoptosis in human Bel7402 cells assessed as increase in Fas expression after 48 hrs by Western blotting analysis; type: functional, cell-based; method in brief: as §2
[13] = test system: Bel-7402; assay: Induction of apoptosis in human Bel7402 cells assessed as necrotic cells at 0.15 uM after 2 days by Annexin-V/FITC-propidium iodide staining-based flow cytometry (reference value: 1.1 %); type: functional
[14] = test system: Bel-7402; assay: Induction of apoptosis in human Bel7402 cells assessed as increase in cytochrome C expression after 48 hrs by Western blotting analysis; type: functional, cell-based; method in brief: as §2
[15] = test system: Bel-7402; assay: Induction of apoptosis in human Bel7402 cells assessed as late apoptotic cells at 0.15 uM after 2 days by Annexin-V/FITC-propidium iodide staining-based flow cytometry (reference value: 2.2 %); type: functional
[16] = test system: Bel-7402; assay: Induction of apoptosis in human Bel7402 cells assessed as viable cells at 0.3 uM after 2 days by Annexin-V/FITC-propidium iodide staining-based flow cytometry (reference value: 94.1 %); type: functional; conditions: Bel-7402, 48 h, read-out: Activity
[17] = test system: Bel-7402; assay: Cell cycle arrest in human Bel7402 cells assessed as accumulation at S phase at 0.15 uM after 48 hrs by propidium iodide staining-based FACS analysis (reference value: 39.17 %); type: functional; method in brief: as §3
[18] = test system: Bel-7402; assay: Induction of mitochondrial membrane depolarization in human Bel7402 cells assessed as apoptotic cells after 48 hrs by JC-1 staining-based flow cytometry; type: functional, cell-based
Method in brief: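 In triplicate, Bel-7402 cells cultured overnight, then incubated with compound (0, 0.15, 0.3, […] as printed) or vehicle for 48 h, stained with the lipophilic cationic dye JC-1. Cells with collapsed mitochondrial membrane potential counted by flow cytometry.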

[19] = test system: Bel-7402; assay: Induction of apoptosis in human Bel7402 cells assessed as reduction in Bcl2 expression after 48 hrs by Western blotting analysis; type: functional, cell-based; method in brief: as §2
[20] = test system: Bel-7402; assay: Induction of apoptosis in human Bel7402 cells at 0.6 uM after 48 hrs by propidium iodide staining-based FACS analysis (reference value: 1.67 %); type: functional; method in brief: as §3
[21] = test system: Bel-7402; assay: Induction of apoptosis in human Bel7402 cells assessed as late apoptotic cells at 0.6 uM after 2 days by Annexin-V/FITC-propidium iodide staining-based flow cytometry (reference value: 2.2 %); type: functional
[22] = test system: Bel-7402; assay: Induction of apoptosis in human Bel7402 cells assessed as viable cells at 0.6 uM after 2 days by Annexin-V/FITC-propidium iodide staining-based flow cytometry (reference value: 94.1 %); type: functional; conditions: Bel-7402, 48 h, read-out: Activity
[23] = test system: Bel-7402; assay: Induction of mitochondrial membrane depolarization in human Bel7402 cells assessed as normal cells at 0.3 uM after 48 hrs by JC-1 staining-based flow cytometry; type: functional
[24] = test system: Bel-7402; assay: Induction of apoptosis in human Bel7402 cells assessed as early apoptotic cells at 0.15 uM after 2 days by Annexin-V/FITC-propidium iodide staining-based flow cytometry (reference value: 2.6 %); type: functional
[25] = test system: Bel-7402; assay: Cell cycle arrest in human Bel7402 cells assessed as accumulation at S phase at 0.6 uM after 48 hrs by propidium iodide staining-based FACS analysis (reference value: 39.17 %).; type: functional; method in brief: as §3
[26] = test system: Bel-7402; assay: Cell cycle arrest in human Bel7402 cells assessed as accumulation at G2/M phase at 0.6 uM after 48 hrs by propidium iodide staining-based FACS analysis (reference value: 12.60 %); type: functional; method in brief: as §3
[27] = test system: Bel-7402; assay: Cell cycle arrest in human Bel7402 cells assessed as accumulation at G1 phase at 0.6 uM after 48 hrs by propidium iodide staining-based FACS analysis (reference value: 48.23 %); type: functional; method in brief: as §3
[28] = test system: Bel-7402; assay: Induction of apoptosis in human Bel7402 cells at 0.15 uM after 48 hrs by propidium iodide staining-based FACS analysis (reference value: 1.67 %); type: functional; method in brief: as §3
[29] = test system: Bel-7402; assay: Induction of apoptosis in human Bel7402 cells assessed as necrotic cells at 0.3 uM after 2 days by Annexin-V/FITC-propidium iodide staining-based flow cytometry (reference value: 1.1 %); type: functional
[30] = test system: Bel-7402; assay: Cell cycle arrest in human Bel7402 cells assessed as accumulation at G1 phase at 0.15 uM after 48 hrs by propidium iodide staining-based FACS analysis (reference value: 48.23 %); type: functional; method in brief: as §3
[31] = test system: Bel-7402; assay: Induction of apoptosis in human Bel7402 cells assessed as necrotic cells at 0.6 uM after 2 days by Annexin-V/FITC-propidium iodide staining-based flow cytometry (reference value: 1.1 %); type: functional
[32] = test system: Bel-7402; assay: Induction of apoptosis in human Bel7402 cells after 2 days by Annexin-V/FITC-propidium iodide staining-based flow cytometry; type: functional, cell-based
[33] = test system: Bel-7402; assay: Cell cycle arrest in human Bel7402 cells assessed as accumulation at S phase at 0.3 uM after 48 hrs by propidium iodide staining-based FACS analysis (reference value: 39.17 %); type: functional; method in brief: as §3
[34] = test system: Bel-7402; assay: Cell cycle arrest in human Bel7402 cells assessed as accumulation at G2/M phase at 0.15 uM after 48 hrs by propidium iodide staining-based FACS analysis (reference value: 12.60 %); type: functional; method in brief: as §3
[35] = test system: Bel-7402; assay: Induction of apoptosis in human Bel7402 cells assessed as early and late apoptotic cells at 0.3 uM after 2 days by Annexin-V/FITC-propidium iodide staining-based flow cytometry (reference value: 4.8 %); type: functional
[36] = test system: Bel-7402; assay: Induction of apoptosis in human Bel7402 cells assessed as increase in caspase 8 expression after 48 hrs by Western blotting analysis; type: functional, cell-based; method in brief: as §2
[37] = test system: Bel-7402; assay: Induction of apoptosis in human Bel7402 cells assessed as early apoptotic cells at 0.6 uM after 2 days by Annexin-V/FITC-propidium iodide staining-based flow cytometry (reference value: 2.6 %); type: functional
[38] = test system: Bel-7402; assay: Induction of apoptosis in human Bel7402 cells assessed as early and late apoptotic cells at 0.15 uM after 2 days by Annexin-V/FITC-propidium iodide staining-based flow cytometry (reference value: 4.8 %); type: functional
[39] = test system: Bel-7402; assay: Induction of apoptosis in human Bel7402 cells assessed as late apoptotic cells at 0.3 uM after 2 days by Annexin-V/FITC-propidium iodide staining-based flow cytometry (reference value: 2.2 %); type: functional
[40] = test system: Bel-7402; assay: Induction of apoptosis in human Bel7402 cells assessed as increase in Bax expression after 48 hrs by Western blotting analysis; type: functional, cell-based; method in brief: as §2
[41] = test system: Bel-7402; assay: Induction of apoptosis in human Bel7402 cells assessed as early apoptotic cells at 0.3 uM after 2 days by Annexin-V/FITC-propidium iodide staining-based flow cytometry (reference value: 2.6 %); type: functional
[42] = test system: Bel-7402; assay: Induction of mitochondrial membrane depolarization in human Bel7402 cells assessed as normal cells at 0.6 uM after 48 hrs by JC-1 staining-based flow cytometry; type: functional

C=C1C(=O)[C@@]23C(=O)O[C@H]4CCC(C)(C)[C@H]5[C@H](O)OC[C@@]45[C@@H]2CC[C@@H]1[C@H]3OC(=O)c1ccc([N+](=O)[O-])cc1
IC50 [1]: 580 nM
IC50 [2]: 640 nM
IC50 [3]: 260 nM
IC50 [4]: 1010 nM

C=C1C(=O)[C@@]23C(=O)O[C@H]4CCC(C)(C)[C@H]5[C@H](O)OC[C@@]45[C@@H]2CC[C@@H]1[C@H]3OC(=O)c1cc(F)c(F)c(F)c1F
IC50 [1]: 1890 nM
IC50 [2]: 1240 nM
IC50 [3]: 1040 nM
IC50 [4]: 890 nM

C=C1C(=O)[C@@]23C(=O)O[C@H]4CCC(C)(C)[C@H]5[C@H](O)OC[C@@]45[C@@H]2CC[C@@H]1[C@H]3OC(=O)c1ccc(Cl)cc1
Activity [5]: 50.5%
Activity [6]: Dose-dependent effect
Activity [7]: Dose-dependent effect
Activity [8]: 20.48%
viability at 0.15 µM [9]: 84.6%
Activity [10]: 50.28%
Activity [11]: 14.86%
Activity [12]: Dose-dependent effect
Activity [13]: 1%
Activity [14]: Dose-dependent effect
IC50 [1]: 280 nM
Activity [15]: 5.5%
viability at 0.3 µM [16]: 66.5%
Activity [17]: 38.72%
Activity [18]: Dose-dependent effect
Activity [19]: Dose-dependent effect
Activity [20]: 31.97%
Activity [21]: 28.1%
viability at 0.6 µM [22]: 48.8%
Activity [23]: 82.4%
IC50 [2]: 1220 nM
Activity [24]: 8.8%
IC50 [3]: 240 nM
Activity [25]: 20.17%
Activity [26]: 28.76%
Activity [27]: 51.07%
Activity [28]: 2.07%
Activity [29]: 0.3%
Activity [30]: 46.18%
Activity [31]: 0.7%
Activity [32]: Dose-dependent effect
IC50 [4]: 870 nM
Activity [33]: 29.24%
Activity [34]: 15.1%
Activity [35]: 33.3%
Activity [36]: Dose-dependent effect
Activity [37]: 22.4%
Activity [38]: 14.3%
Activity [39]: 18.5%
Activity [40]: Dose-dependent effect
Activity [41]: 14.8%
Activity [42]: 54.4%

From ChEMBL document CHEMBL2390862, “Enmein-type diterpenoid analogs from natural kaurene-type oridonin: Synthesis and their antitumor biological evaluation” (Eur J Med Chem, 2013)
